# EphB4 antag – blocks human EphB4 binding to ephrin-B2; P54760; EphB4 LBD / TNYL-RAW-Alexa532 peptide, fluorescence polarization; inhibition, % at 7 µM; 97,000 tested, 0.15% active; AID 720;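 active = inhibition above the screen-wide mean inhibition plus 3 SD, cut at about 15% in these data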;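 also: 0% = DMSO wells and 100% = excess unlabeled TNYL-RAW peptide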
# Target sequence (P54760 whole entry, looked up, the tested form may be a part): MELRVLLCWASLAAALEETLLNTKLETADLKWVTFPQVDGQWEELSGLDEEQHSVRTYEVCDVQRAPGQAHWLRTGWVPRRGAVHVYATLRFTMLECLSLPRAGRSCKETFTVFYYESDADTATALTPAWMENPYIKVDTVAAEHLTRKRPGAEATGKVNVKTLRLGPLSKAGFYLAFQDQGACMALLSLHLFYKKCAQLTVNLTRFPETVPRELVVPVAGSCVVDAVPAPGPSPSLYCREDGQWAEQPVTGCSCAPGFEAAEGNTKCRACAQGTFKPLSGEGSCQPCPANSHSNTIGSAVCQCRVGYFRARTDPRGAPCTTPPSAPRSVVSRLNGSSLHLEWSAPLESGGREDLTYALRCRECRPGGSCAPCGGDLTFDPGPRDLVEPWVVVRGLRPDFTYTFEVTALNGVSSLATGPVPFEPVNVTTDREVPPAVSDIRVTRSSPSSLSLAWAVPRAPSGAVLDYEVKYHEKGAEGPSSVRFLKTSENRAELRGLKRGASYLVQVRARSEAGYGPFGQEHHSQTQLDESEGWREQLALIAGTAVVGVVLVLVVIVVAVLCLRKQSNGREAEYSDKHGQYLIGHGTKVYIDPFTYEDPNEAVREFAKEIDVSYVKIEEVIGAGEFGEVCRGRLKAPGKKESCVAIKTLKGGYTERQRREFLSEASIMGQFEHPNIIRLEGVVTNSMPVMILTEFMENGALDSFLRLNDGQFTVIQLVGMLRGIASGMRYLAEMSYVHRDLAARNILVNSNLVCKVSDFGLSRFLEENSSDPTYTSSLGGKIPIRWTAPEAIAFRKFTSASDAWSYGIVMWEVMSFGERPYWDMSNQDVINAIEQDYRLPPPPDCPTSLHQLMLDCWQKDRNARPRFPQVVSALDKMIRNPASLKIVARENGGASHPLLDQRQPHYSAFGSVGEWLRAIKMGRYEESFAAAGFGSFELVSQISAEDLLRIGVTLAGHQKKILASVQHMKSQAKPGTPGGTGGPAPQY
# HIV Rev-RRE inh – HIV Rev-RRE protein-RNA interaction inhibition; P05866; Rev peptide-RRE RNA binding, FRET; inhibition, % at 8 µM; 97,000 tested, 0.79% active; AID 704;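 active = inhibition above the screen-wide mean plus 3 SD, cut at about 35% in these data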;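 also: 0% = median DMSO wells and 100% = median Neomycin B control wells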
#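 Assay system: Rev peptide and RRE RNA, both fluorescently labelled; times: 5 min preincubation and 15 min binding, 25 °C; detection: FRET, ex 480 nm, em 540 and 671 nm; read-out basis: % inhibition from 671/540 nm acceptor-to-donor ratio, scaled between controls; benchmarks: DMSO low control, neomycin B high control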
# PTPN22 inh 2 – inhibitors of human LYP (PTPN22) phosphatase | Q9Y2R2 | recombinant LYP catalytic domain, DiFMUP fluorescence | inhibition, % at 2 µM | 96,000 tested, 0.21% active | AID 640;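 active = inhibition at 2 µM at or above a set limit, the screen mean plus 3 SD, cut at about 24% in these data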;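 also: 0% = DMSO with enzyme and 100% = enzyme fully blocked by orthovanadate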
# PTPN22 act – increases human PTPN22 phosphatase activity; recombinant LYP, DiFMUP fluorescence; 0 = plate median, 100 = signal doubled; 96,000 tested, 0.11% active; AID 697; activation, % at 2 µM; Q9Y2R2;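 active = activation at 2 µM above a set limit, the mean plus 5 SD, cut at about 37% in these data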
# An asterisk follows results filed as active; [ ] = another dose, or the depositor's remark. Most compounds without a hit are left out; they make up all but 1.3% or so of the library.
SMILES,EphB4 antag,HIV Rev-RRE inh,PTPN22 inh 2,PTPN22 act
O=C(CSCc1ccccc1)Nc1nccs1,6,5,-7,6
COc1ccc2cc(CN(Cc3ccco3)C(c3nnnn3C3CCCCC3)C(C)C)c(=O)[nH]c2c1 (configuration not stated),9,7,26*,-23
CC(OC(=O)c1ccco1)C(=O)NC1CCCCC1 (configuration not stated),7,6,28*,-30
CCOc1cc(NC(=S)NCCCN2CCOCC2)c(OCC)cc1NC(=O)CC(C)C,-3,-3,7,-4
CC1=NOC(=O)/C1=C/c1ccc(N(C)C)cc1,-2,86*,2,1
CC1=CC(C)=Nc2ccccc2N1,-3,47*,5,-3
COc1cc2cc(CN(Cc3nnnn3Cc3ccco3)C3CCCCC3)c(=O)[nH]c2cc1OC,3,45*,7,-8
Cc1cccc(NC(=O)c2sc3nc4c(c(-c5cccs5)c3c2N)CN(C)CC4)c1,2,71*,5,-3
COc1cccc(CNC(=O)C(=O)NCC2CCCO2)c1 (configuration not stated),4,10,-4,5
CCOC(=O)c1sc2ncn(C(C)C(=O)OC)c(=O)c2c1C (configuration not stated),3,2,9,-8
Cc1ccc(CNC(=O)CCOc2ccc(C(C)(C)C)cc2)cc1,2,8,4,-4
CCOC(=O)C1=C(N)OC2=C(C(=O)CC(C)(C)C2)C1c1ccccc1OCC#N (configuration not stated),-5,0,2,-4
Cc1nc2ccc(S(=O)(=O)NCC(=O)N3CCCC(C)C3)cc2s1 (configuration not stated),-3,0,-2,3
CCN(CC)c1ccc(/C=C2\C(=O)N(c3ccc([N+](=O)[O-])cc3)N=C2N2CCOCC2)cc1,0,6,-7,7
COc1cc(O)oc1C=Nc1ccc(Oc2ccccc2)cc1,-6,5,2,1
O=C1c2cccc3c(N4CCCCC4)ccc(c23)C(=O)N1c1ccccn1,6,126*[fluorescence artefact?],7,-8
Nc1cc(N)nc(SCC(=O)Nc2ccccc2)n1,0,7,-1,1
CN1/C(=C/C=C(/C#N)C(N)=O)C(C)(C)c2ccccc21,2,47*,6,-3
O=C(NCc1ccccc1F)C1CCCN1C(=O)NCc1ccccc1 (configuration not stated),6,8,-5,2
N=c1c(C(=O)NCc2ccc(F)cc2)cc2c(=O)n3ccccc3nc2n1Cc1cccnc1,-9,37*,5,-4
CCOc1ccc(NC(=O)C(C)Oc2ccccc2C(=O)Nc2ccc(C)c(Cl)c2)cc1 (configuration not stated),17*,15,-4,8
CCOC(=O)[C@@H]1CCNC[C@@H]1c1ccccc1,-7,141*[fluorescence artefact?],-4,1
Cc1cc(C2C(C#N)=C(N)Oc3n[nH]c(C)c32)c(C)s1 (configuration not stated),-1,3,-3,4
N#Cc1c(Sc2ncc(C(F)(F)F)cc2Cl)nsc1C/C=N\OCc1c(F)cccc1Cl,-5,61*,6,-3
O=[N+]([O-])c1ccc(N/N=C/c2cn(-c3ccccc3)nc2-c2ccccc2)cc1,-11,64*,-1,3
SMILES,EphB4 antag,HIV Rev-RRE inh,PTPN22 inh 2,PTPN22 act
Clc1ccc(C2=C3CCCCn4c(-c5ccccc5)c[n+](c43)C2)cc1,5,11,26*,-24
O=C(COC(=O)c1c[nH]c(=O)[nH]c1=O)NCc1ccccc1,-4,9,-2,4
COC(=O)C1CSc2[nH]c(=O)sc2C1c1ccccc1 (configuration not stated),7,79*,-6,6
CCOC(=O)c1ccc(N2C(=O)C3C(C2=O)C(C(=O)c2ccc(Cl)cc2)N2CCCC32)cc1 (configuration not stated),-10,66*,-9,9
CC1=C(C(=O)OC2CCCCCCC2)C(c2cc3c(cc2Br)OCO3)CC(=O)N1 (configuration not stated),0,11,4,-1
O=C(CCN1C(=O)c2ccccc2C1=O)Oc1ccc2ccccc2c1,-3,0,75*,-74
CC1CCN(C(=O)COC(=O)c2cc(Cl)cc(Cl)c2N)CC1,-1,1,10,-9
COc1ccc2nc(SCc3cnc(C)nc3N)[nH]c2c1,-6,7,58*,-57
Cc1c(CCOC(=O)C2C3CC4CC(C3)CC2C4)sc[n+]1CC(=O)c1ccc(Br)cc1 (configuration not stated),2,-1,33*,-32
Cc1nnc(NC(=O)c2ccccc2Br)s1,-1,7,-1,0
O=C(Nc1ccc(N2CCCCC2)c(Cl)c1)c1ccc2c(c1)OCCO2,2,17,36*,-34
CCOc1ccc(/C=N/NC(=O)COc2ccccc2-c2ccccc2)cc1,-1,-2,1,4
C=CCNc1ncnc2c1ncn2C1OC(CO)C(O)C1O (configuration not stated),-1,9,-16,13
O=[N+]([O-])c1ccc(N/N=C/c2c[nH]c3ccccc23)cc1,-6,58*[fluorescence artefact?],0,5
COC(=O)CSc1nc(C)c(Oc2ccccc2)c(=O)[nH]1,4,-2,-12,10
O=C(NCCCn1ccnc1)c1cc2c(s1)CCCCC2,8,8,-1,0
COc1ccc(S(=O)(=O)Nc2ccc(S(=O)(=O)N3CCCCC3)cc2)cc1,0,9,25*,-25
Cc1ccc(/C=c2\sc3nc(-c4ccccc4Br)nn3c2=O)o1,-11,2,4,-1
CCOC(=O)c1c(C)nc2c(c1-c1ccc(OC)c(OC)c1)C(=O)c1ccccc1-2,-3,6,1,-2
Cn1c(SCC(=O)NCc2ccco2)nc2ccccc2c1=O,-1,5,0,-2
COc1ccc(N/C(=C(/C(Cl)=C(Cl)Cl)[N+](=O)[O-])n2nnc3ccccc32)cc1OC,2,38*,-5,5
CCN1CC=C2C(C#N)=C(N)C(C#N)(C#N)C(c3cc(Cl)ccc3Cl)C2C1 (configuration not stated),0,66*,-1,0
CCCCN(Cc1ccccc1)S(=O)(=O)c1cc(Br)cc2c1N(C(C)=O)C(C)C2 (configuration not stated),2,13,6,-3
O=C(Nc1cnc2ccccc2c1)C1COc2ccccc2O1 (configuration not stated),-2,4,28*,-29
O=C(c1cccs1)c1no[n+]([O-])c1C(=O)c1cccs1,9,2,92*,-91
N#C/C(=C(/O)COC(=O)Cc1c[nH]c2ccccc12)c1nc2ccccc2[nH]1,2,23,3,-5

# Source: PubChem
